The values that follow come from ChEMBL document CHEMBL1157861, “Phosphaisocoumarins as a new class of potent inhibitors for pancreatic cholesterol esterase” (Eur J Med Chem, 2010).

Molecules are shown by their SMILES. The source made the active and inactive calls. The calls are words filed in the database; no cut-off is given here.

As usually defined, the IC50 is the concentration that inhibits the measured activity by half. A word on the Ki: it is a measure of affinity in units of concentration, obtained from inhibition or displacement.

The nature of assay [1]: Inhibition of pig pancreatic cholesterol esterase assessed as p-nitrophenylbutyrate hydrolysis after 1 min. Set-up: species or system Sus scrofa. The procedure, abridged: (§1)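 Porcine pancreatic CEase (0.0125 mU) is pre-incubated for 1 min with varied inhibitor concentrations in 0.1 M sodium phosphate, pH 7.04, with 0.1 M NaCl. PNPB (0.1 mM) is then added and hydrolysis is followed by A405 for 1 min. Compounds are also checked at one fixed top concentration. Each concentration is run in triplicate and averaged.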

The nature of assay [2]: Inhibition of pig pancreatic cholesterol esterase assessed as p-nitrophenylbutyrate hydrolysis at 100 uM after 1 min. Set-up: species or system Sus scrofa. The procedure, abridged:
as §1

The species named for assay [3] is Sus scrofa. Briefly: Reversible inhibition of pig pancreatic cholesterol after 6 hrs absence of p-nitrophenylbutyrate. A digest of the protocol:
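CEase and excess inhibitor are incubated without substrate in sodium phosphate buffer, pH 7.04, with 5% acetonitrile by volume, at 25 °C for up to 6 h. Samples are checked periodically by TLC.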

Assay [4] can be described thus: Competitive inhibition of pig pancreatic cholesterol esterase assessed as p-nitrophenylbutyrate hydrolysis after 1 min by Lineweaver-Burke plot analysis. Further details: species or system Sus scrofa. The procedure, abridged:
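For kinetics, CEase (0.0125 mU) is pre-incubated 1 min with inhibitor in sodium phosphate buffer. PNPB is then added at 0.07–0.3 mM and the A405 change is followed for 1 min at each substrate level. Mechanism is assigned from the rate data across substrate and inhibitor concentrations.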

For assay [5], the species on record is Sus scrofa. Briefly: Reversible inhibition of pig pancreatic cholesterol esterase assessed as p-nitrophenylbutyrate hydrolysis after 1 min.

Turning to `CCOP1(=O)OC(c2ccc(CC)cc2)=Cc2ccc(Cl)cc21` (centres undefined), in assay [1], the IC50 turned out to be 40.3 µM.

In the case of `CCOP1(=O)OC(CO)=Cc2ccc(OC)cc21` (centres undefined), the IC50 in assay [1] came out at 79.4 µM.

As to `CCOP1(=O)OC(c2ccccc2)=C(Br)c2ccccc21` (centres undefined), the IC50 in assay [1] amounted to 18.9 µM.

As for `CCCCC1=C(Br)c2ccccc2P(=O)(OCC)O1` (centres undefined), the IC50 result in assay [2] was “Not Active”.

Turning to `CCCCC1=Cc2ccccc2P(=O)(O)O1`, in assay [1], the IC50 turned out to be 62.6 µM.

For the compound `CCOP1(=O)OC(c2ccccc2)=Cc2ccccc21` (centres undefined), in assay [1], the IC50 came out at 63.6 µM.

For the compound `CCOP1(=O)OC(c2ccccc2)=Cc2ccc(Cl)cc21` (centres undefined), the IC50 in assay [1] came out at 56.9 µM.

For `CCOP1(=O)OC(c2ccc(CC)cc2)=C(Br)c2ccc(Cl)cc21` (centres undefined), in assay [1], the IC50 was 6.4 µM.

For `CCOP1(=O)OC(c2ccc([N+](=O)[O-])cc2)=Cc2ccc(Cl)cc21` (centres undefined), in assay [1], the IC50 was over 100 µM.

For `CCOP1(=O)OC(c2ccc(CC)cc2)=C(Cl)c2ccc(Cl)cc21` (centres undefined), the IC50 in assay [1] was determined as 8.9 µM.

As to `O=P1(O)OC(c2ccccc2)=C(Cl)c2ccccc21`, the IC50 in assay [1] amounted to 1.9 µM. The outcome in the assay listed under Sus scrofa [3] was inactive. Also, in assay [4], the Ki turned out to be 1.4 µM. The result in the assay filed under Sus scrofa [5] was Active.

With `CCCCC1=C(I)c2ccccc2P(=O)(OCC)O1` (centres undefined), in assay [2], the IC50 entry was “Not Active”.

With `COc1ccc2c(c1)P(=O)(O)OC(c1ccccc1)=C2`, the IC50 in assay [1] was determined as 102 µM.

Turning to `CCCCC1=C(Cl)c2ccccc2P(=O)(OCC)O1` (centres undefined), the concentration for half-maximal inhibition (IC50) entry in assay [2] is reported as “Not Active”.

As to `O=P1(O)OC(c2ccccc2)=C(Br)c2ccccc21`, the IC50 in assay [1] is 14.1 µM.

On to `CCOP1(=O)OC(c2ccc(OC)cc2)=C(Br)c2ccc(Cl)cc21` (centres undefined), for which the IC50 in assay [1] worked out at 47.9 µM.

In the case of `CCOP1(=O)OC(C2CC2)=Cc2ccc(Cl)cc21` (centres undefined), the IC50 entry in assay [2] was “Not Active”.

With `CCCCC1=Cc2ccccc2P(=O)(OCC)O1` (centres undefined), the IC50 entry in assay [2] is “Not Active”.

With `CCCCC1=C(Br)c2ccc(Cl)cc2P(=O)(OCC)O1` (centres undefined), the IC50 result in assay [2] was “Not Active”.

Turning to `CCOP1(=O)OC(c2ccccc2)=C(Cl)c2ccc(OC)cc21` (centres undefined), in assay [1], the concentration for half-maximal inhibition (IC50) was 89.6 µM.

As for `CCOP1(=O)OC(C2CC2)=C(Cl)c2ccc(OC)cc21` (centres undefined), the IC50 in assay [1] was over 150 µM.

On to `CCOP1(=O)OC(C2CC2)=C(Cl)c2ccc(Cl)cc21` (centres undefined), for which the IC50 in assay [1] was over 100 µM.

With `O=P1(O)OC(c2ccccc2)=C(Cl)c2ccc(Cl)cc21`, in assay [1], the IC50 is 14.6 µM.

For `CCOP1(=O)OC(c2ccccc2)=C(I)c2ccccc21` (centres undefined), the IC50 in assay [1] worked out at 30.3 µM.

As to `CCOP1(=O)OC(c2ccc(OC)cc2)=C(I)c2ccc(Cl)cc21` (centres undefined), the IC50 in assay [1] amounted to 26.2 µM.

Take `CCOP1(=O)OC(c2ccccc2)=C(Cl)c2ccc(Cl)cc21` (centres undefined): the IC50 in assay [1] was determined as 34.8 µM.

Consider `CCOP1(=O)OC(c2ccccc2)=C(Br)c2ccc(OC)cc21` (centres undefined), for which the IC50 in assay [1] is 34.4 µM.

In the case of `CCOP1(=O)OC(C2CC2)=C(Br)c2ccc(OC)cc21` (centres undefined), the IC50 result in assay [2] was “Not Active”.

As for `CCCCC1=C(Cl)c2ccc(Cl)cc2P(=O)(OCC)O1` (centres undefined), in assay [2], the half-maximal inhibitory concentration (IC50) entry is listed as “Not Active”.

Consider `CCOP1(=O)OC(c2ccccc2)=C(I)c2ccc(Cl)cc21` (centres undefined), for which the IC50 in assay [1] is 47.9 µM.

`CCCCC1=Cc2ccc(Cl)cc2P(=O)(OCC)O1` (centres undefined): the IC50 in assay [1] came to 43.1 µM.

Regarding `CCOP1(=O)OC(c2ccc(CC)cc2)=C(CC(=O)c2ccccc2)c2ccc(Cl)cc21` (centres undefined), in assay [1], the IC50 was 5.1 µM.

As to `CCOP1(=O)OC(c2ccccc2)=Cc2ccc(OC)cc21` (centres undefined), the IC50 in assay [1] amounted to 77.4 µM.

For `CCOP1(=O)OC(c2ccc(CC)cc2)=C(C#Cc2ccccc2)c2ccc(Cl)cc21` (centres undefined), in assay [1], the IC50 is 8.5 µM.

On to `CCc1ccc(C2=Cc3ccc(Cl)cc3P(=O)(O)O2)cc1`, for which the IC50 in assay [1] is 58.4 µM.

As for `CCOP1(=O)OC(c2ccccc2)=C(Cl)c2ccccc21` (centres undefined), the concentration for half-maximal inhibition (IC50) in assay [1] was found to be 12.7 µM.

For the compound `CCOP1(=O)OC(C2CC2)=C(I)c2ccc(Cl)cc21` (centres undefined), the IC50 entry in assay [2] is reported as “Not Active”.

`O=P1(O)OC(c2ccccc2)=Cc2ccccc21`: the IC50 in assay [1] was 96.3 µM.

For `COc1ccc2c(c1)P(=O)(O)OC(c1ccccc1)=C2Br`, in assay [1], the IC50 was 57.4 µM.

As for `CCOP1(=O)OC(c2ccccc2)=C(C#Cc2ccccc2)c2ccccc21` (centres undefined), in assay [1], the IC50 amounted to 2.3 µM. Besides, the result in the assay listed under Sus scrofa [3] was inactive. Moreover, the Ki in assay [4] worked out at 1.9 µM. The result in the assay filed under Sus scrofa [5] was Active.

In the case of `CCOP1(=O)OC(C2CC2)=C(Br)c2ccc(Cl)cc21` (centres undefined), in assay [2], the IC50 entry is reported as “Not Active”.

In the case of `O=P1(O)OC(c2ccccc2)=Cc2ccc(Cl)cc21`, the IC50 in assay [1] was determined as 38.7 µM.

Consider `CCOP1(=O)OC(c2ccccc2)=C(Br)c2ccc(Cl)cc21` (centres undefined), for which the IC50 in assay [1] is 51.2 µM.

Take `CCOP1(=O)OC(c2ccccc2)=C(I)c2ccc(OC)cc21` (centres undefined): the IC50 in assay [1] is 54.5 µM.

Regarding `CCOP1(=O)OC(c2ccc(CC)cc2)=C(I)c2ccc(Cl)cc21` (centres undefined), the IC50 in assay [1] was 4.8 µM. Besides, the result in the assay filed under Sus scrofa [3] was inactive. For the same compound, the Ki in assay [4] is 4.2 µM. The outcome in the assay listed under Sus scrofa [5] was Active.
